SMILES strings stand for the structures.

For assay [1], the target named is Cholinesterase (Homo sapiens, UniProt P06276, T271M/G418V). Put plainly: Inhibition of human BChE T243M/G390V mutant fluoride-resistant homozygous variant using propionylthiocholine as substrate assessed as inhibition rate constant incubated up to 30 mins prior to substrate addition by Ellman's method. In outline: (§1)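 BChE from heparinized human donor plasma (centrifuged supernatant, phenotyped), unpurified, diluted 150 - 300 times in phosphate buffer. Enzyme incubated ≤30 min with carbamate in 0.1 M phosphate buffer pH 7.4, 25 °C. Reaction stopped with PTCh (4.0 mM final) and residual activity read by Ellman (DTNB 0.3 mM final, 412 nm). At least three carbamate concentrations, at least two experiments. First-order constants from ln(v0/vi) vs time; ki = kmax/Ki.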
Chain of Cholinesterase (Homo sapiens, UniProt P06276, T271M/G418V) (P06276 29-602 T271M/G418V limits assumed): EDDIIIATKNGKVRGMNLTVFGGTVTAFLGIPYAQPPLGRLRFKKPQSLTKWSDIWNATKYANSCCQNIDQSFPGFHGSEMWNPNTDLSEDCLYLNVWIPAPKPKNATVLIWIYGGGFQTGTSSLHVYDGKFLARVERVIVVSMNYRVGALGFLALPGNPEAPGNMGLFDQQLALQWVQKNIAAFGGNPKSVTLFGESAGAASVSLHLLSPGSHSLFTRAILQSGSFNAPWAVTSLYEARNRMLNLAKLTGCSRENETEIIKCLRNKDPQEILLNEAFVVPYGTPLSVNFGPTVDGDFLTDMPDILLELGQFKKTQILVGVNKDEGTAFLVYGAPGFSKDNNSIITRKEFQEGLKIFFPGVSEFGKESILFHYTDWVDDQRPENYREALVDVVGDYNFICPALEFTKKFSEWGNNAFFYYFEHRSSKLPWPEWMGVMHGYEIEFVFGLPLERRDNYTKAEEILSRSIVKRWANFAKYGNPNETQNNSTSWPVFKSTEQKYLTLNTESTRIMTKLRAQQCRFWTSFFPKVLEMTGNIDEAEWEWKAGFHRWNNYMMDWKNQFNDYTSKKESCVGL

For assay [2], the target named is T1, Cholinesterase (Homo sapiens, UniProt P06276). Put plainly: Inhibition of human BChE D70G mutant usual-atypical heterozygous variant using propionylthiocholine as substrate assessed as inhibition rate constant incubated up to 30 mins prior to substrate addition by Ellman's method. In outline: as §1
Target sequence in this assay (P06276 29-602 limits assumed): as the sequence (P06276 29-602 T271M/G418V limits assumed) above, with M243T, V390G counted along it
Assay [3] deals with Cholinesterase (Homo sapiens, UniProt P06276, D98G). Nature of the assay: Inhibition of human BChE D70G mutant atypical homozygous variant using propionylthiocholine as substrate assessed as inhibition rate constant incubated up to 30 mins prior to substrate addition by Ellman's method. In outline: as §1
Chain of Cholinesterase (Homo sapiens, UniProt P06276, D98G) (P06276 29-602 D98G limits assumed): as the sequence (P06276 29-602 T271M/G418V limits assumed) above, with D70G, M243T, V390G counted along it
The target in assay [4] is T1, Cholinesterase. Nature of the assay: Inhibition of human BChE usual homozygous variant using propionylthiocholine as substrate assessed as inhibition rate constant incubated up to 30 mins prior to substrate addition by Ellman's method. Put shortly:
as §1
Target sequence in this assay (P06276 29-602 limits assumed, stated change not applied): as the sequence (P06276 29-602 T271M/G418V limits assumed) above, with M243T, V390G counted along it

For assay [5], the target named is T2, Acetylcholinesterase (Homo sapiens, UniProt P22303). Nature of the assay: Inhibition of human AChE using acetylthiocholine as substrate by Ellman's method.
T2 sequence (P22303 whole entry): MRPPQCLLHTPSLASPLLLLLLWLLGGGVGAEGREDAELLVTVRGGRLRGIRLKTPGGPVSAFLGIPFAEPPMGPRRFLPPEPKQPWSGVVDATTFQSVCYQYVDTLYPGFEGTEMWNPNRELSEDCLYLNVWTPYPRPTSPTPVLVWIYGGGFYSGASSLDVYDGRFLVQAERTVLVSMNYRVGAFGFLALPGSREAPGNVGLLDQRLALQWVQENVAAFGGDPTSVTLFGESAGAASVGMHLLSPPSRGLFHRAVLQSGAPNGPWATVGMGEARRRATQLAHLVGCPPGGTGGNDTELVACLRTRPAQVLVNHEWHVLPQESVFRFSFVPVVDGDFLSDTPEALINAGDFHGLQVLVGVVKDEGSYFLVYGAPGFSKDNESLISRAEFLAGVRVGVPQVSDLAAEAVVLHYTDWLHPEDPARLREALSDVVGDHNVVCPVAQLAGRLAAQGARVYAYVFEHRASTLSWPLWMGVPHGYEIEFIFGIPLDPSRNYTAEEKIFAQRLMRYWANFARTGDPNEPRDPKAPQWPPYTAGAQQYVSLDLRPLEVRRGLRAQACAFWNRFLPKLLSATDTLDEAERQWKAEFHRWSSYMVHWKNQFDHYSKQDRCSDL
The target in assay [6] is T2, Acetylcholinesterase. Put plainly: Inhibition of human AChE using acetylthiocholine as substrate assessed as inhibition rate constant by Ellman's method.
The target in assay [7] is T1, Cholinesterase. Put plainly: Inhibition of human BChE D70G/T243M/G390V mutant atypical-fluoride resistant heterozygous variant using propionylthiocholine as substrate assessed as inhibition rate constant incubated up to 30 mins prior to substrate addition by Ellman's method. Put shortly:
as §1
Target sequence in this assay (P06276 29-602 limits assumed): as the sequence (P06276 29-602 T271M/G418V limits assumed) above, with M243T, V390G counted along it

For assay [8], the target named is T1, Cholinesterase. Nature of the assay: Inhibition of human BChE D70G/T243M/G390V mutant atypical-fluoride resistant heterozygous variant using propionylthiocholine as substrate by Ellman's method. The conditions noted are these: TDE = time-dependent effect. Put shortly:
(§2)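 Reversible inhibition of plasma BChE (phenotyped donor plasma, diluted 150 - 300 times) measured at several PTCh concentrations, with and without inhibitor (0.5 mM - 10 mM). Ellman read-out at 412 nm, DTNB 0.3 mM final, 0.1 M phosphate pH 7.4, 25 °C. Ki,app per substrate concentration from the Hunter-Downs equation by linear regression. Y-intercept gives K(I) and x-intercept gives K(S).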
Target sequence in this assay (P06276 whole entry): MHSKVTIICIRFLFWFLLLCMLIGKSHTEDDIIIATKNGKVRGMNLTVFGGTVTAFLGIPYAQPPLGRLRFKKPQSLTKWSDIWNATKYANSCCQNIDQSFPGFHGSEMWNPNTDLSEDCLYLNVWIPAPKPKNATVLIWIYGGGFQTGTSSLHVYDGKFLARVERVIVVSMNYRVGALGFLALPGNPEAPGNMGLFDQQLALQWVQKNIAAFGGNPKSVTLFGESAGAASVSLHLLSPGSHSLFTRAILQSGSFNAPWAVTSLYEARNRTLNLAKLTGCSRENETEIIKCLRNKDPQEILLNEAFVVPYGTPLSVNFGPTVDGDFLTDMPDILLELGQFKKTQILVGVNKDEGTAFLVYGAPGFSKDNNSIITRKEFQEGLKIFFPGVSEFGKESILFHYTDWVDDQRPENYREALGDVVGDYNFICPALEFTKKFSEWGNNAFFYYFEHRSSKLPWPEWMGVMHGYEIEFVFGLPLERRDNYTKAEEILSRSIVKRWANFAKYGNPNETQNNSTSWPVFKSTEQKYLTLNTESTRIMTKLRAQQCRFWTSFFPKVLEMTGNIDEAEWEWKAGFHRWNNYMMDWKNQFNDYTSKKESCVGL

The target of assay [9] is T1, Cholinesterase. Nature of the assay: Inhibition of human BChE T243M/G390V mutant fluoride-resistant homozygous variant using propionylthiocholine as substrate by Ellman's method. The conditions noted are these: TDE = time-dependent effect. Put shortly: as §2
Target sequence in this assay (P06276 whole entry): as above
Assay [10] addresses T1, Cholinesterase. Put plainly: Inhibition of human BChE D70G mutant usual-atypical heterozygous variant using propionylthiocholine as substrate by Ellman's method. As to conditions: TDE = time-dependent effect. In outline:
as §2
Target sequence in this assay (P06276 whole entry): as above

Assay [11] has as its target T1, Cholinesterase. Put plainly: Inhibition of human BChE D70G mutant atypical homozygous variant using propionylthiocholine as substrate by Ellman's method. As to conditions: TDE = time-dependent effect. Put shortly: as §2
Target sequence in this assay (P06276 whole entry): as above
For assay [12], the target named is T1, Cholinesterase. Nature of the assay: Inhibition of human BChE usual homozygous variant using propionylthiocholine as substrate by Ellman's method. The conditions noted are these: TDE = time-dependent effect. Put shortly:
as §2
Target sequence in this assay (P06276 whole entry): as above

Assay [13] concerns the target T1, Cholinesterase. Nature of the assay: Binding affinity to human BChE D70G mutant atypical homozygous variant relative to terbutaline.
Target sequence in this assay (P06276 whole entry): as above
Assay [14] is filed under the species Homo sapiens. Nature of the assay: Selectivity ratio of apparent dissociation constant for enzyme-inhibitor complex for human AChE to apparent dissociation constant for enzyme-inhibitor complex for human BChE T243M/G390V mutant fluoride-resistant homozygous variant. Put shortly:
(§3)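 Human plasma BChE (phenotyped variants) and hemolysed erythrocyte AChE were used unpurified, with plasma diluted 150-300x and erythrocytes 600x. Activity was read by the Ellman method at 412 nm (DTNB 0.3 mM final) in 0.1 M phosphate, pH 7.4, 25 °C. Substrate was PTCh for BChE and ATCh for AChE, each at several concentrations, with inhibitor at 0.5-10 mM. Ki is the y-intercept of a Hunter-Downs linear regression.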

For assay [15], the species on record is Homo sapiens. Put plainly: Selectivity ratio of apparent dissociation constant for enzyme-inhibitor complex for human AChE to apparent dissociation constant for enzyme-inhibitor complex for human BChE D70G mutant atypical homozygous variant. In outline: as §3

In the case of `CC(C)NC[C@H](O)c1cc(OC(=O)N(C)C)cc(OC(=O)N(C)C)c1.Cl`, the “bimolecular inhibition rate constant (ki)” value came to 1100 ×10³ /M/min in assay [1], 2200 ×10³ /M/min in [2], 76 ×10³ /M/min in assay [3] and 3200 ×10³ /M/min in assay [4]. Further, the affinity in [5] corresponds to a Ki of 390 µM. In assay [6], the Inhibition rate constant worked out at 4.7 ×10³ /M/min. Moreover, in assay [7], the “Carbamylation rate constant (ki)” value amounted to 550 ×10³ /M/min.

As to `CC(C)NCC(O)c1cc(OC(=O)N(C)C)cc(OC(=O)N(C)C)c1.Cl` (racemic), the “bimolecular inhibition rate constant (ki)” value in assay [1] is reported as 600 ×10³ /M/min; in assay [2], 1400 ×10³ /M/min; in assay [3], 40 ×10³ /M/min; in assay [4], 2200 ×10³ /M/min. Moreover, the inhibition entry in [8], in [9], in assay [10], in [11] and in assay [12] was “tde” throughout. This compound gave a Ki in assay [5] of 710 µM. Also, the Inhibition rate constant in [6] turned out to be 2.3 ×10³ /M/min. The “Carbamylation rate constant (ki)” value in [7] was determined as 440 ×10³ /M/min.

Take `CC(C)NCC(O)c1ccc(OC(=O)N(C)C)c(OC(=O)N(C)C)c1.Cl` (racemic): the “bimolecular inhibition rate constant (ki)” value in assay [1] was 140 ×10³ /M/min; in assay [2], 160 ×10³ /M/min; in assay [3], 21 ×10³ /M/min; in [4] it was 200 ×10³ /M/min. In addition, the inhibition result in assay [8], in [9], in assay [10], in assay [11] and in assay [12] was “tde” each time. The same compound registered a Ki in [5] of 1400 µM. For the same compound, in assay [6], the Inhibition rate constant is reported as 2.5 ×10³ /M/min. Moreover, the “Carbamylation rate constant (ki)” value in assay [7] is 87 ×10³ /M/min.

Take `CC(C)NCC(O)c1ccc(O)c(O)c1` (racemic): in assay [13], the Ratio came to 2. Moreover, the Selectivity ratio in [14] and in assay [15] was 4 each time.

Regarding `CC(C)NC[C@H](O)c1ccc(OC(=O)N(C)C)c(OC(=O)N(C)C)c1.Cl`, the “bimolecular inhibition rate constant (ki)” value in assay [1] came to 150 ×10³ /M/min; in assay [2], 210 ×10³ /M/min; in assay [3], 31 ×10³ /M/min; in [4] it was 340 ×10³ /M/min. For the same compound, in assay [5], the affinity, expressed as Ki, was 1200 µM. In addition, in assay [6], the Inhibition rate constant amounted to 2.7 ×10³ /M/min. Besides, the “Carbamylation rate constant (ki)” value in assay [7] was 100 ×10³ /M/min.

Consider `CC(C)NCC(O)c1cc(O)cc(O)c1` (racemic), for which the Selectivity ratio in assay [14] and in assay [15] was 4 each time.
